{
  "source": "ChEMBL document CHEMBL4177753",
  "about": "“Structural Modification of Natural Product Ganomycin I Leading to Discovery of a α-Glucosidase and HMG-CoA Reductase Dual Inhibitor Improving Obesity and Metabolic Dysfunction in Vivo” (J Med Chem, 2018)",
  "key": {"Prevotella": {"system": "Prevotella", "assay": "Decrease in Prevotella levels in cecum of ob/ob mouse at 3 mg/kg administered daily via oral gavage for 31 days by 16S rRNA gene high-throughput sequencing method", "format": "functional, organism-based", "procedure,_shortened": "(§1)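 Male ob/ob mice dosed daily by gavage at 1.0 or 3.0 mg/kg, compared with vehicle group. DNA extracted from about 150 mg caecum contents. 16S rRNA V3–V4 region amplified and sequenced on Illumina HiSeq PE250. Community compared by NMDS/MRPP; discriminant taxa identified by LEfSe.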"}, "Mus musculus [1]": {"system": "Mus musculus", "assay": "Hypolipidemic activity in C57BL/6J DIO mouse assessed as decrease in plasma triglyceride levels at 0.3 to 3 mg/kg administered daily via oral gavage for 5 weeks", "format": "functional, organism-based", "procedure,_shortened": "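High-fat-diet male C57BL/6J mice, n = 8 per group, daily gavage at 0.3–3.0 mg/kg in soybean vehicle for 5 weeks. Serum total cholesterol, triglycerides and free fatty acids measured.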"}, "Neisseria": {"system": "Neisseria", "assay": "Decrease in Neisseri levels in cecum of ob/ob mouse at 3 mg/kg administered daily via oral gavage for 31 days by 16S rRNA gene high-throughput sequencing method", "format": "functional, organism-based", "procedure,_shortened": "as §1"}, "Mus musculus [2]": {"system": "Mus musculus", "assay": "Hypolipidemic activity in antibiotic-treated ob/ob mouse assessed as decrease in hepatic total cholesterol levels at 3 mg/kg administered daily via oral gavage for 3 weeks", "format": "functional, organism-based", "procedure,_shortened": "(§2)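 Male ob/ob mice pretreated three weeks with ampicillin (1 g/L), vancomycin, neomycin, gentamycin and erythromycin. Groups of n = 8 given 3.0 mg/kg/day orally in soybean vehicle versus vehicle. Plasma and hepatic lipids, fasting glucose, OGTT (glucose 2 g/kg after overnight fast) and HbA1c measured.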"}, "Mus musculus [3]": {"system": "Mus musculus", "assay": "Hypolipidemic activity in ob/ob mouse assessed as decrease in plasma triglyceride levels administered daily via oral gavage for 31 days", "format": "functional, organism-based"}, "Lachnospiraceae": {"system": "Lachnospiraceae", "assay": "Increase in Lachnospiraceae levels in cecum of ob/ob mouse at 1 to 3 mg/kg administered daily via oral gavage for 31 days by 16S rRNA gene high-throughput sequencing method", "format": "functional, organism-based", "procedure,_shortened": "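Caecum contents (about 150 mg) from ob/ob mice given 1.0 or 3.0 mg/kg by gavage; DNA extracted, 16S rRNA gene V3-V4 region amplified and sequenced on Illumina HiSeq PE250; community compared with vehicle group by NMDS/MRPP and LEfSe.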"}, "Fusobacterium": {"system": "Fusobacterium", "assay": "Decrease in Fusobacterium levels in cecum of ob/ob mouse at 3 mg/kg administered daily via oral gavage for 31 days by 16S rRNA gene high-throughput sequencing method", "format": "functional, organism-based", "procedure,_shortened": "as §1"}, "[4]": {"assay": "AUC (0 to infinity) in Sprague-Dawley rat at 2 mg/kg, po", "format": "ADME, organism-based", "parameters": "dose 2 mg/kg, route oral, time infinity", "conditions": "in vivo", "procedure,_shortened": "(§3)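 Male Sprague-Dawley rats (n = 6, 0.21–0.23 kg), single oral dose 2.0 mg/kg. Orbital blood sampled 0–16 h into heparinized tubes. Plasma was protein-precipitated with methanol, with internal standard added. Quantified by UPLC-ESI(+)-QTOF-MS in SIM mode on a C18 column with a methanol/0.3% formic acid water gradient. Linear range 0.54–107 ng/ml.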"}, "Mus musculus [5]": {"system": "Mus musculus", "assay": "Hypolipidemic activity in ob/ob mouse assessed as decrease in hepatocyte ballooning at 3 mg/kg administered daily via oral gavage for 31 days by oil red O staining-based microscopic method", "format": "functional, organism-based", "procedure,_shortened": "(§4)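 Male ob/ob mice dosed by gavage (soybean vehicle); liver and abdominal white adipose tissue fixed in 10% formaldehyde-PBS pH 7.4, paraffin-embedded, sectioned, stained with H&E, Oil Red O or sirius red, and examined by light microscopy.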"}, "Mus musculus [6]": {"system": "Mus musculus", "assay": "Reduction of liver TNF-alpha levels in ob/ob mouse at 3 mg/kg administered daily via oral gavage for 31 days by DAPI staining/immunofluorescence-based confocal microscopic method", "format": "functional, organism-based", "procedure,_shortened": "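Liver from ob/ob mice dosed at 3.0 mg/kg by gavage; tissue methanol-fixed, blocked in PBS with 5% BSA, stained with anti-TNFα (1:200) and Alexa Fluor 610 secondary (1:250), nuclei with DAPI; confocal imaging, per-cell TNFα expression quantified.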"}, "Mus musculus [7]": {"system": "Mus musculus", "assay": "Antiobesity activity in ob/ob mouse assessed as reduction in weight gain at 3 mg/kg administered daily via oral gavage for 31 days relative to vehicle-treated control", "format": "functional", "parameters": "scale not given: the % may be the effect or the level left", "procedure,_shortened": "(§5)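 Male ob/ob mice, n = 10 per group, grouped by blood glucose and body weight. Daily gavage at 0.3, 1.0 or 3.0 mg/kg in soybean vehicle, with soybean vehicle controls and C57BL/6J controls. Body weight, cumulative food intake, LEE index, fat mass and lean mass recorded. Mean ± SEM, one-way ANOVA with Tukey test.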"}, "Mus musculus [8]": {"system": "Mus musculus", "assay": "Hypolipidemic activity in antibiotic-treated ob/ob mouse assessed as decrease in hepatic LDL-C levels at 3 mg/kg administered daily via oral gavage for 3 weeks", "format": "functional, organism-based", "procedure,_shortened": "as §2"}, "Mus musculus [9]": {"system": "Mus musculus", "assay": "Hypolipidemic activity in ob/ob mouse assessed as decrease in liver free fatty acid levels at 0.3 to 3 mg/kg administered daily via oral gavage for 31 days", "format": "functional, organism-based"}, "Mus musculus [10]": {"system": "Mus musculus", "assay": "Antiobesity activity in ob/ob mouse assessed as change in lean mass at 3 mg/kg administered daily via oral gavage for 31 days", "format": "functional, organism-based", "procedure,_shortened": "as §5"}, "[11]": {"assay": "Tmax in Sprague-Dawley rat at 2 mg/kg, po", "format": "ADME, organism-based", "conditions": "in vivo", "procedure,_shortened": "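Six male Sprague-Dawley rats (0.21–0.23 kg) dosed orally at 2.0 mg/kg; blood from orbital vein at 0–16 h into heparinized tubes; plasma protein precipitated with methanol plus internal standard. Quantified by UPLC–Q-TOF MS, ESI positive, single ion monitoring (m/z 367.2637); linear range 0.54–107 ng/ml.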"}, "[12]": {"assay": "Cmax in Sprague-Dawley rat at 2 mg/kg, po", "format": "ADME, organism-based", "parameters": "dose 2 mg/kg, route oral", "conditions": "in vivo", "procedure,_shortened": "as §3"}, "Mus musculus [13]": {"system": "Mus musculus", "assay": "Upregulation of Pparg mRNA expression in ob/ob mouse ileum at 3 mg/kg administered daily via oral gavage for 31 days by RNA-seq analysis", "format": "functional, organism-based"}, "Mus musculus [14]": {"system": "Mus musculus", "assay": "Hypoglycemic activity in antibiotic-treated ob/ob mouse assessed as decrease in blood glucose AUC at 3 mg/kg administered daily via oral gavage for 3 weeks by OGTT", "format": "functional, organism-based", "procedure,_shortened": "as §2"}, "Mus musculus [15]": {"system": "Mus musculus", "assay": "Hypolipidemic activity in ob/ob mouse assessed as decrease in macrosteatosis at 3 mg/kg administered daily via oral gavage for 31 days by hematoxylin-eosin staining-based microscopic method", "format": "functional, organism-based", "procedure,_shortened": "as §4"}, "Mus musculus [16]": {"system": "Mus musculus", "assay": "Hypolipidemic activity in antibiotic-treated ob/ob mouse assessed as decrease in hepatic free fatty acid levels at 3 mg/kg administered daily via oral gavage for 3 weeks", "format": "functional, organism-based", "procedure,_shortened": "as §2"}, "Mus musculus [17]": {"system": "Mus musculus", "assay": "Toxicity in C57BL/6J mouse assessed as effect on free diet blood glucose levels at 30 mg/kg administered daily via oral gavage for 3 months", "format": "organism-based", "conditions": "in vivo", "procedure,_shortened": "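Long-term safety study in C57BL/6J mice, 20 male and 20 female, sorted by gender, blood glucose and body weight into four groups (n = 10 each). Treated groups of each sex got 30.0 mg/kg daily by oral gavage in soybean vehicle. Vehicle groups got an equal volume of soybean. Dosing ran three months, with behavior, survival, body weight, blood glucose, liver function and organ coefficients recorded.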"}, "Mus musculus [18]": {"system": "Mus musculus", "assay": "Antifibrotic activity in ob/ob mouse assessed as decrease in hepatic hydroxyproline levels at 3 mg/kg administered daily via oral gavage for 31 days", "format": "functional, organism-based"}, "Mus musculus [19]": {"system": "Mus musculus", "assay": "Upregulation of ZO-1 mRNA expression in ob/ob mouse ileum at 3 mg/kg administered daily via oral gavage for 31 days by RNA-seq analysis", "format": "functional, organism-based"}, "Mus musculus [20]": {"system": "Mus musculus", "assay": "Hypolipidemic activity in antibiotic-treated ob/ob mouse assessed as decrease in plasma LDL-C levels at 3 mg/kg administered daily via oral gavage for 3 weeks", "format": "functional, organism-based", "procedure,_shortened": "as §2"}, "Mus musculus [21]": {"system": "Mus musculus", "assay": "Antiobesity activity in ob/ob mouse assessed as reduction in LEE index at 3 mg/kg administered daily via oral gavage for 31 days relative to vehicle-treated control", "format": "functional, organism-based", "procedure,_shortened": "as §5"}},
  "note": "Active and inactive are the calls of the source. The calls are words filed in the database; no cut-off is given here.",
  "data": [
    {"smiles": "CC(C)=CCC/C(C)=C/CCC1=C[C@H](c2ccc(C(C)(C)C)cc2)OC1=O", "values": [
      {"measurement": "Activity", "setting": "Prevotella", "value": "Active"},
      {"measurement": "Activity", "setting": "Mus musculus [1]", "value": "Active"},
      {"measurement": "Activity", "setting": "Neisseria", "value": "Active"},
      {"measurement": "Activity", "setting": "Mus musculus [2]", "value": "inactive"},
      {"measurement": "Activity", "setting": "Mus musculus [3]", "value": "Dose-dependent effect"},
      {"measurement": "Activity", "setting": "Lachnospiraceae", "value": "Active"},
      {"measurement": "Activity", "setting": "Fusobacterium", "value": "Active"},
      {"measurement": "AUC(0-inf)", "setting": "[4]", "value": 280, "unit": "ng·h/mL"},
      {"measurement": "Activity", "setting": "Mus musculus [5]", "value": "Active"},
      {"measurement": "Activity", "setting": "Mus musculus [6]", "value": "Active"},
      {"measurement": "Activity", "setting": "Mus musculus [7]", "value": 68, "unit": "%"},
      {"measurement": "Activity", "setting": "Mus musculus [8]", "value": "inactive"},
      {"measurement": "Activity", "setting": "Mus musculus [9]", "value": "Active"},
      {"measurement": "Activity", "setting": "Mus musculus [10]", "value": "inactive"},
      {"measurement": "Tmax", "setting": "[11]", "value": 7, "unit": "h"},
      {"measurement": "Cmax", "setting": "[12]", "value": 49.3, "unit": "ng/mL"},
      {"measurement": "Activity", "setting": "Mus musculus [13]", "value": "Active"},
      {"measurement": "Activity", "setting": "Mus musculus [14]", "value": "inactive"},
      {"measurement": "Activity", "setting": "Mus musculus [15]", "value": "Active"},
      {"measurement": "Activity", "setting": "Mus musculus [16]", "value": "inactive"},
      {"measurement": "Activity", "setting": "Mus musculus [17]", "value": "Non-Toxic"},
      {"measurement": "Activity", "setting": "Mus musculus [18]", "value": "Active"},
      {"measurement": "Activity", "setting": "Mus musculus [19]", "value": "Active"},
      {"measurement": "Activity", "setting": "Mus musculus [20]", "value": "inactive"},
      {"measurement": "Activity", "setting": "Mus musculus [21]", "value": "Active"}
    ]}
  ]
}
